Source: PubChem BioAssay (The Scripps Research Institute Molecular Screening Center)
PAFAH1B2 FP inh: blocks human PAF acetylhydrolase 1b catalytic subunit 2; P68402; recombinant PAFAH1B2, FP-rhodamine activity probe, fluorescence polarization; inhibition, % at 3.39 µM; 340,000 tested, 1.2% active; AID 492953;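 active means inhibition above the mean of all tested compounds plus 3 SD, cut at about 24% in these data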;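 further: 0% = enzyme with DMSO and 100% = wells lacking PAFAH1B2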
Target sequence (P68402 whole entry, looked up): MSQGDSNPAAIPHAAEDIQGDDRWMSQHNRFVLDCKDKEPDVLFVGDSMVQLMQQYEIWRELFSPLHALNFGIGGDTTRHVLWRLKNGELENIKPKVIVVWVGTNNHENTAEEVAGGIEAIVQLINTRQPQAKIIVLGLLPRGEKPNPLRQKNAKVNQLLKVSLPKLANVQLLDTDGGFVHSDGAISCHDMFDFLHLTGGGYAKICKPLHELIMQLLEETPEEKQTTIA
PAFAH2 FP inh: PAFAH2 (human) inhibition | AID 492956 | inhibition, % at 3.39 µM | recombinant PAFAH2, FP-rhodamine activity probe, fluorescence polarization | 340,000 tested, 0.99% active;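 active means inhibition above the mean over all tested compounds plus 3 SD, cut at about 30% in these data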;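 further: inhibitors block probe labeling of enzyme so polarization drops; 0% = enzyme with DMSO and 100% = wells lacking PAFAH2 protein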
IMP-1 inhibitor: inhibitors of Pseudomonas aeruginosa IMP-1 metallo-beta-lactamase. purified IMP-1, nitrocefin hydrolysis, epi-absorbance fluorescence. inhibition, % at 5.6 µM. 290,000 tested, 0.45% active. AID 1556;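 active means inhibition above the mean plus 3 SD of all compounds in the same screening run, cut at about 4.5% in these data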;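 further: 0% = IMP-1 with DMSO and 100% = DMSO wells lacking enzyme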
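System: purified IMP-1 / Input: IMP-1 dispensed at 0.2 nM / Medium: 50 mM HEPES pH 7.1, 50 µM ZnSO4, 0.05% Brij 35 / Timing: 15 min enzyme–compound preincubation, then 25 min nitrocefin reaction, 25 °C / Technique: plate fluorescence quenching by hydrolysis product, ex 480/em 530 nm / Repeats: singlicate testing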
PAFAH1B3 inh: blocks human PAF acetylhydrolase 1B catalytic subunit 3; AID 492972; inhibition, % at 3.39 µM; 340,000 tested, 0.28% active; Q15102; recombinant PAFAH1B3, FP-rhodamine probe, fluorescence polarization;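 active means inhibition above the screen-wide average of all tested compounds plus 3 SD, cut at about 25% in these data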;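 further: 0% = enzyme with DMSO only and 100% = wells lacking PAFAH1B3 protein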
Target sequence (Q15102 whole entry, looked up): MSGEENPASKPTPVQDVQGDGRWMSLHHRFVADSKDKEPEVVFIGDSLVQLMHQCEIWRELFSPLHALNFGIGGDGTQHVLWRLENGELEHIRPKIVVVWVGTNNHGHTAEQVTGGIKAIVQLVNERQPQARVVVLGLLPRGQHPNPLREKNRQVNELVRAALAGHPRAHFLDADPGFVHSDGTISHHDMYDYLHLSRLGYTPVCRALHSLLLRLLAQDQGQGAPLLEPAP
VIM-2 inhibitor: blocks Pseudomonas aeruginosa VIM-2 metallo-beta-lactamase; purified VIM-2, nitrocefin hydrolysis, epi-absorbance fluorescence; inhibition, % at 5.6 µM; 290,000 tested, 0.89% active;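 active means inhibition above the mean of all tested compounds plus 3 SD, cutoff set per screening run, cut at about 7.5% in these data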;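 further: red hydrolysis product quenches plate fluorescence so inhibitors raise well fluorescence; 0% = enzyme with DMSO and 100% = DMSO without enzyme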
pPAFAH FP inh: pPAFAH (human) enzyme inhibition | Q13093 | inhibition, % at 3.39 µM | recombinant pPAFAH, FP-rhodamine probe fluorescence polarization | 330,000 tested, 1.5% active;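 active means inhibition above the mean inhibition across the screen plus 3 SD, cut at about 25% in these data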;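 further: inhibitors block binding of the rhodamine activity-based probe so polarization drops; 0% = enzyme with DMSO and 100% = wells lacking pPAFAH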
PAFAH2 confirm: confirmation of human PAFAH2 inhibitors | shares compounds with PAFAH2 FP inh | recombinant PAFAH2, FP-rhodamine activity probe, fluorescence polarization | inhibition, % at 3.39 µM | 2,300 tested, 65% active;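 active means mean inhibition over three repeats above a set limit taken from the earlier primary screen, cut at about 30% in these data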;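 further: inhibitor blocks binding of rhodamine activity probe so polarization falls; 0% = enzyme with DMSO and 100% = wells lacking PAFAH2 protein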
The depositor's hits bear a star; nt = not tested or not shown. The list is not random: actives were taken first. Their share in the collection is about 3.6%.

SMILES	PAFAH1B2 FP inh	PAFAH2 FP inh	IMP-1 inhibitor	PAFAH1B3 inh	VIM-2 inhibitor	pPAFAH FP inh	PAFAH2 confirm
COc1cc(C(=O)NCCC(=O)NCc2c(F)cc(F)cc2F)cc(OC)c1OC	-2	2	-4	9	-3	6	nt
CC1CCCC(C(=O)O)N1C(=O)CCSC(=O)c1ccccc1 (configuration not stated)	2	44*	-2	11	1	1	46*
Cc1ccc(NC(=O)c2cccc(S(=O)(=O)N(C)C3CCCCC3)c2)nc1	7	1	nt	3	nt	-4	nt
O=c1c2ccccc2nc2n1CC/C2=C/N1CCN(c2cccc(C(F)(F)F)c2)CC1	23	33*	-4	21	-1	18	-1
Cc1ccc(C(=O)Nc2ccccc2N2CCCC2)s1	7	5	nt	10	nt	6	nt
CCCCCCc1c(C)c2ccc(OCC(=O)N3CCC[C@H]3C(=O)O)c(C)c2oc1=O	4	9	-2	14	-4	24	nt
Cc1cccc(-c2cc3nc(-c4ccccc4)cc(=O)n3[nH]2)c1	13	41*	-2	8	-5	14	26
COc1cc(NC(=O)Cc2cccc3ccccc23)c(C(=O)O)cc1OC	7	60*	-3	16	-1	8	40*
C=C(C(=O)Oc1ccccc1C(C)(C)C)c1ccccc1	nt	nt	nt	nt	nt	-3	nt
Nc1nnc(CC(=O)N/N=C\c2ccc(-c3cccc(Cl)c3)o2)s1	5	48*	-4	12	-2	16	19
O=C(Cc1ccc(NC(=O)C2CCCN(C(=O)c3ccccc3)C2)cc1)Nc1ccc(C(=O)N2CCOCC2)cc1 (configuration not stated)	4	-3	nt	9	nt	nt	nt
Cc1ccc(NC(=O)COC(=O)CC2CC3CCC2C3)cc1S(=O)(=O)N1CCOCC1 (configuration not stated)	5	69*	nt	3	nt	11	65*
O=C(COC(=O)c1cnc(Cl)c(Cl)c1)NCCC1=CCCCC1	-3	5	-4	8	-1	0	nt
Nc1ccc(-c2ccc(C(=O)O)s2)cn1	-3	-1	-2	6	0	-3	nt
CC12CCC(C(=O)N(CSC(=S)N/N=C\c3ccccc3O)C1=O)C2(C)C (configuration not stated)	11	38*	-2	5	-4	5	25
O=C(N/N=C/c1cccnc1)c1ccccc1NS(=O)(=O)c1cccs1	2	3	-6	7	-4	13	nt
COc1ccccc1/C=C/C(=O)OCC(=O)Nc1c(F)cccc1F	-2	53*	-3	3	-3	12	63*
COc1cc(NC(=NS(=O)(=O)c2ccccc2)c2ccccc2)ncn1	10	3	nt	-1	nt	nt	nt
CN[C@@H]1CC[C@H](c2ccc(Cl)c(Cl)c2)c2ccccc21	-2	-5	-6	4	-2	nt	nt
COCCN(C(=S)Nc1c(C)cccc1C)C(C)c1cccs1 (configuration not stated)	1	51*	-3	-2	-5	2	39*
Cc1ccccc1C(=O)NNC(=O)C12CC3CC(CC(C3)C1)C2	9	0	0	1	-3	0	nt
CCN(CC)C(=O)CSc1nc(O)c(Cc2ccccc2)c(=O)n1-c1ccc(C)cc1	0	4	-2	-2	-1	-3	nt
CCC(=O)c1ccc(OC(=O)N2CCOCC2)cc1	1	35*	-4	5	-1	24	21
O=C(c1cccc(Br)c1)N1CCCc2ccccc21	4	-9	0	-4	-1	-3	nt
COc1ccccc1CNC(=O)COC(=O)/C=C/c1ccc2c(c1)OCO2	2	39*	nt	-1	nt	3	43*
O=C1Nc2ccccc2/C1=N\N=C\c1ccc(O)c(O)c1	12	46*	-2	21	-1	5	18
O=[N+]([O-])c1cccc(S(=O)(=O)NCCc2cccs2)c1	10	4	-3	6	-1	6	nt
CN(C(=O)CSc1n[nH]c(N)n1)C1CCCCC1	0	-5	nt	11	nt	0	nt
COc1ccc2nc(-c3cccc(N)c3)[nH]c2c1	5	1	-6	3	-5	9	nt
